Test results: ChEMBL document CHEMBL1155808, “Antitumor activity of bis-indole derivatives” (J Med Chem, 2008)
Active and inactive are the calls of the source. No cut-off for these calls is given here.

Columns and labels:
[1] = Cytotoxicity against human mitochondrial gene-knockout human HL60p'0 cells after 48 hrs by MTT assay; assay type: functional, cell-based
[2] = Cytotoxicity against human leukemia cells; assay type: functional; details: Leukemia cell; for CC50: read-out: pLC50 (the source's name) (converted); for TGI: read-out: pTGI (converted)
Outline: (§1)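 NCI 60-cell-line human tumour screen, with subpanels for leukemia, melanoma, lung, colon, kidney, ovary, breast, prostate and CNS. Compounds were dissolved in DMSO and tested at five ten-fold dilutions, highest 10^-4 M (10^-3 M for some). Endpoints were GI50, TGI and LC50, reported as negative log molar. Some compounds were assayed once, others two or three times.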

[3] = Cytotoxicity against human ovarian cancer cells; assay type: functional; details: Cancer cell lines; for CC50: read-out: pLC50 (the source's name) (converted); for TGI: read-out: pTGI (converted)
[4] = Cytotoxicity against human prostate cancer cells; assay type: functional; details: Cancer cell lines; for CC50: read-out: pLC50 (the source's name) (converted); for TGI: read-out: pTGI (converted); outline: as §1
[5] = Cytotoxicity against human central nervous system cancer cells; assay type: functional; details: Cancer cell lines; for CC50: read-out: pLC50 (the source's name) (converted); for TGI: read-out: pTGI (converted); outline: as §1
[6] = Cytotoxicity against human melanoma cells; assay type: functional; details: Melanoma cell; for CC50: read-out: pLC50 (the source's name) (converted)
[7] = Inhibition of plasma membrane electron transport pathway in human HL60 cells by WST1 reduction assay; assay type: cell-based; details: HL-60
Outline: (§2)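 Cells at 10^5 per well in 0.1 ml pretreated 30 min with compound in DMSO (<0.1% final), then WST-1/mPMS added (final 500 µM and 20 µM); WST-1 reduction followed in real time at 450 nm; averages ± S.E.M. of four independent experiments.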

Mo7e = test: Antiproliferative activity against human Mo7e cells after 48 hrs by MTT assay; assay type: functional, cell-based
[8] = Inhibition of plasma membrane electron transport pathway in mitochondrial gene-knockout human HL60p'0 cells by WST1 reduction assay; outline: as §2
B1647 = test: Antiproliferative activity against human B1647 cells after 48 hrs by MTT assay; assay type: functional, cell-based
[9] = Cytotoxicity against human Non-small cell lung carcinoma cells; assay type: functional; details: for CC50: read-out: pLC50 (the source's name) (converted); for TGI: read-out: pTGI (converted); outline: as §1
HEL = test: Antiproliferative activity against human HEL cells after 48 hrs by MTT assay; assay type: functional, cell-based
[10] = Cytotoxicity against human renal cancer cells; assay type: functional; details: Cancer cell lines; for CC50: read-out: pLC50 (the source's name) (converted); for TGI: read-out: pTGI (converted); outline: as §1
[11] = Cytotoxicity against human breast cancer cells; assay type: functional; details: Cancer cell lines; for CC50: read-out: pLC50 (the source's name) (converted); for TGI: read-out: pTGI (converted)
Outline: (§3)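 MTT cytotoxicity assay in breast cancer cell lines; proliferation expressed as percent growth inhibition relative to vehicle-treated control cells; IC50 reported.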

[12] = Cytotoxicity against human colon cancer cells; assay type: functional; details: Cancer cell lines; for CC50: read-out: pLC50 (the source's name) (converted); outline: as §1
HL-60 = test: Cytotoxicity against human HL60 cells after 48 hrs by MTT assay; assay type: functional, cell-based; details: HL-60, 48 h
MCF7 [13] = test: Inhibition of proteasome in human MCF7 cells assessed as increase in stability of BCA2 protein at 1 umol/L in presence of cyclohexamide after 16 hrs by Western blot
Outline: (§4)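 MCF7 cells, 1×10^6 seeded per well, grown overnight; cycloheximide 100 μmol/L added alone or with MG-132 (10 μmol/L) or compound, total 8 and 16 h; lysates Western blotted with anti-BCA2, anti-C-erbB2 and β-actin antibodies; BCA2 and C-erbB2 levels expressed relative to β-actin by densitometry.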

Hs-578T = test: Cytotoxicity against human Hs578T cells; assay type: functional, cell-based; outline: as §3
MCF7 [14] = test: Cytotoxicity against human MCF7 cells; assay type: functional, cell-based
Mus musculus = test: Toxicity in ip dosed mouse assessed as maximum tolerated dose after 14 days; assay type: organism-based; details: in vivo, 336 h
Outline: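 Mice received a single i.p. injection of 400 mg/kg. If the animal survived 14 days, MTD was 400 mg/kg. If it died, the dose was lowered to 200 mg/kg and then halved repeatedly until a tolerated dose was found, which was taken as the MTD.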

MCF7 [15] = test: Effect on beta-actin stability in human MCF7 cells at 10 umol/L in presence of cyclohexamide by Western blot; assay type: functional, cell-based; outline: as §4
[16] = Inhibition of plasma membrane electron transport pathway in human B1647 cells by WST1 reduction assay; assay type: cell-based; outline: as §2
MCF7 [17] = test: Effect on C-erbB2 protein stability in human MCF7 cells at 10 umol/L in presence of cyclohexamide by Western blot; assay type: functional, cell-based; outline: as §4
[18] = Inhibition of plasma membrane electron transport pathway in human Mo7e cells by WST1 reduction assay; assay type: cell-based; outline: as §2
[19] = Inhibition of plasma membrane electron transport pathway in human HEL cells by WST1 reduction assay; assay type: cell-based; outline: as §2
MDA-MB-231 = test: Cytotoxicity against human MDA-MB-231 cells; assay type: functional, cell-based

O=C1Nc2ccc(Cl)cc2/C1=C\c1cccc(/C=C2/C(=O)Nc3ccc(Cl)cc32)n1
IC50 [1]: 3000 nM
GI50 [2]: 661 nM
CC50 [2]: 47900 nM
TGI [2]: 4900 nM
GI50 [3]: 1260 nM
CC50 [3]: 17800 nM
TGI [3]: 4170 nM
GI50 [4]: 1510 nM
CC50 [4]: 24500 nM
TGI [4]: 6610 nM
GI50 [5]: 891 nM
CC50 [5]: 14800 nM
TGI [5]: 2750 nM
GI50 [6]: 692 nM
CC50 [6]: 7940 nM
TGI ([6]; read-out: pTGI (converted)): 1910 nM
IC50 [7]: > 117000 nM
Activity (Mo7e): Active
IC50 [8]: > 117000 nM
Activity (B1647): Active
GI50 [9]: 1740 nM
CC50 [9]: 20000 nM
TGI [9]: 4370 nM
Activity (HEL): Active
GI50 [10]: 1260 nM
CC50 [10]: 7590 nM
TGI [10]: 2950 nM
GI50 [11]: 1120 nM
CC50 [11]: 22900 nM
TGI [11]: 4170 nM
GI50 [12]: 933 nM
CC50 [12]: 15100 nM
TGI ([12]; read-out: pTGI (converted)): 2570 nM
IC50 (HL-60): 3000 nM

O=C1Nc2cccc(Cl)c2/C1=C\c1cccc(/C=C2/C(=O)Nc3cccc(Cl)c32)n1
IC50 [1]: 3000 nM
fold change (FC) (MCF7 [13]): 2
IC50 (Hs-578T): 400 nM
IC50 (MCF7 [14]): 230 nM
MTD (Mus musculus): 400 mg/kg
Activity (MCF7 [15]): inactive
GI50 [2]: 91.2 nM
CC50 [2]: 44700 nM
TGI [2]: 1910 nM
GI50 [3]: 501 nM
CC50 [3]: 30900 nM
TGI [3]: 2820 nM
IC50 [16]: 30000 nM
GI50 [4]: 437 nM
CC50 [4]: 15800 nM
TGI [4]: 2090 nM
GI50 [5]: 603 nM
CC50 [5]: 23400 nM
TGI [5]: 2820 nM
GI50 [6]: 589 nM
CC50 [6]: 15800 nM
IC50 [7]: > 117000 nM
Activity (Mo7e): Active
IC50 [8]: > 117000 nM
Activity (B1647): Active
Activity (MCF7 [17]): inactive
IC50 [18]: 15000 nM
GI50 [9]: 676 nM
CC50 [9]: 34700 nM
TGI [9]: 2690 nM
IC50 [19]: 24000 nM
Activity (HEL): Active
GI50 [10]: 427 nM
CC50 [10]: 7590 nM
TGI [10]: 1510 nM
GI50 [11]: 389 nM
CC50 [11]: 39800 nM
TGI [11]: 3310 nM
GI50 [12]: 417 nM
CC50 [12]: 19100 nM
IC50 (MDA-MB-231): 300 nM
IC50 (HL-60): 3000 nM
